Screening results: PubChem BioAssay, The Scripps Research Institute Molecular Screening Center
Hits are enriched below; roughly 2.5% of the tested compounds scored in any of these assays.
HTRA1 inh: HTRA1 serine protease inhibitors, primary screen, biochemical, fluorescence polarization, HTS; Q92743; recombinant HTRA1, FP-rhodamine activity-based probe; inhibition, % at 5.96 µM; hit rate 0.5% among 340,000; AID 504803, 2011; in the data active means inhibition above about 36%
Target sequence (Q92743 whole entry, looked up): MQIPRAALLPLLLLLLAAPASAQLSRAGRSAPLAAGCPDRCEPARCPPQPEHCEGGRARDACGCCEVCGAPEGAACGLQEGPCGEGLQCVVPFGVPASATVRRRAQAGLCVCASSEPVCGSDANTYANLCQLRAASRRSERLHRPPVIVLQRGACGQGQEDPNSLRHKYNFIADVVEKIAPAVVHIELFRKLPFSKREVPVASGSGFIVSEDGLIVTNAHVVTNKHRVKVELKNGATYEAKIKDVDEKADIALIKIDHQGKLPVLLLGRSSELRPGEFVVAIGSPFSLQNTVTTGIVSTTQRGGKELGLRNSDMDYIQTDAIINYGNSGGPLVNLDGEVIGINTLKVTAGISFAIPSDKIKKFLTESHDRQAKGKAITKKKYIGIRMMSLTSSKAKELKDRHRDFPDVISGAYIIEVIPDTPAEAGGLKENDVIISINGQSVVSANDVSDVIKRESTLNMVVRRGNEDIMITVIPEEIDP
TCR CD3 inh: inhibitors of human TCR-CD3 interaction, primary screen, biochemical, fluorescence, TAMRA-labeled TCR probe | hit rate 0.37% among 360,000 | inhibition, % at 9.4 µM | T-cell receptor (TCR); in the data active means inhibition above about 19%;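 further: recombinant mutant TCR 2C K166C tagged with TAMRA read by polarization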
ABHD4 inh: ABHD4 inhibitors, primary screen, biochemical, fluorescence polarization, mouse | (Lyso)-N-acylphosphatidylethanolamine lipase (Mus musculus), Q8VD66 | purified mABHD4, FP-Rh probe fluorescence polarization | inhibition, % at 8.92 µM | hit rate 0.54% among 370,000 | AID 720543, 2013;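 active means inhibition exceeding the mean over every tested compound plus 3 SD, cut at about 30% in these data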
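Assay system: Wild-type mouse ABHD4 protein | Medium: HEPES pH 7.0 buffer, 150 mM NaCl, 0.01% Pluronic F-127 | Incubation: Enzyme–compound pre-incubation 45 min, then probe 60 min, both 25 °C | Technique: Fluorescence polarization with parallel and perpendicular emission, 525/598 nm | Evaluation: % inhibition of FP-Rh probe binding versus controls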
SIAE inh: human SIAE inhibitors, primary screen, biochemical, fluorescence polarization, FP-Rh probe, 1536-well HTS. hit rate 0.69% among 370,000. SIAE FP-Rh probe binding. inhibition, % at 9.66 µM. AID 1053197, 2014;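 active means inhibition above a cutoff: mean of compounds within the control limits plus 3 SD of those, cut at about 17% in these data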
PRMT1 FP inh: PRMT1 methyltransferase inhibitors, primary screen, biochemical, fluorescence polarization; recombinant PRMT1, activity-based probe fluorescence polarization; inhibition, % at 2.79 µM; hit rate 1.3% among 370,000; AID 652257, 2013;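 active means inhibition above about 21% made by adding two undisclosed values, limit read from the data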
mABHD4 conf: ABHD4 inhibitors, retest, confirmation, biochemical, fluorescence polarization, mouse; inhibition, % at 8.92 µM; AID 720658, 2013; hit rate 55% among 1,800; shares compounds with ABHD4 inh; purified mABHD4, FP-Rh probe fluorescence polarization;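 active means mean inhibition across replicates above the hit cutoff set in the primary screen, cut at about 30% in these data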
Each line names hits and unclear results; the compound was inactive in the other large screens (follow-up assays come after a bar, where shown).

O=c1ccc2nc3ccccc3sc-2c1	ABHD4 inh 66, PRMT1 FP inh 22 (no result: HTRA1 inh) | mABHD4 conf 37
N#C/C(=C\c1ccc(O)c([N+](=O)[O-])c1)c1nc2ccccc2s1	ABHD4 inh 30 | mABHD4 conf 71
CC(=O)C1=C(C)NC2=C(C(=O)c3ccccc32)C1c1ccccc1 (stereo unspecified)	ABHD4 inh 41 | mABHD4 conf 83
Cc1c(Cc2ccccc2)c(=O)oc2c(O)c(O)ccc12	ABHD4 inh 35.4 (no result: HTRA1 inh) | mABHD4 conf 88.8
CCOC(=O)C1NC(=O)CC1c1ccccc1 (stereo unspecified)	none
CC(C)(C)C(=O)/C=c1\s/c(=C\c2ccc(-c3ccc([N+](=O)[O-])cc3)o2)c(=O)n1CC(=O)NC(N)=O	none
Cc1noc(C)c1-c1csc(N2CCC(C(N)=O)CC2)n1	none
COc1ccccc1[C@@H]1C(c2ccccc2)=NN(c2ccc(Br)cc2)[C@H]1C(=O)N1CCOC1=O	ABHD4 inh 48.7 | mABHD4 conf inactive
O=c1cc(-c2ccccc2)[nH]n1-c1ccccc1	none
CCN(CC)C(=O)CC[C@H]1CC[C@]2(CCCN(Cc3cccnc3)C2)O1	none (no result: HTRA1 inh, TCR CD3 inh)
COCCNC(=O)C1Nc2ccc(C(F)(F)F)cc2C2C=CCC12 (stereo unspecified)	ABHD4 inh 33 | mABHD4 conf inactive
C=CCN1[C@H](CO)[C@H](c2ccccc2)[C@@H]1C#N	none (no result: HTRA1 inh, TCR CD3 inh)
CCCN1C(=O)/C(=c2\sc3nc(=O)c(Cc4ccc(C)cc4)nn3c2=O)c2ccccc21	none
COc1cc(NC(=O)N2CCc3nc(NCc4cccc(Oc5ccccc5)c4)ncc3C2)cc(OC)c1OC	none (no result: HTRA1 inh)
COc1cccc2c(NCc3ccccc3)nc(-n3c(N)nc4ccccc43)nc12	ABHD4 inh 37 (no result: HTRA1 inh, TCR CD3 inh) | mABHD4 conf inactive
CC(=O)N=c1sc2ccccc2n1C	none
Cc1ccc(C(=O)NN2C(=O)/C(=C/c3cn(C)c4ccccc34)SC2=S)cc1	none
O=C(CN1CCN(S(=O)(=O)c2ccc(F)cc2)CC1)Nc1ccc(F)cc1F	none
Cc1cc(=O)oc2c(O)c(O)ccc12	ABHD4 inh 29.6 | mABHD4 conf inactive
O=C(NCc1ccco1)O[C@H]1CC[C@@]23CCCN2C(=O)CCC[C@H]3C1	none (no result: HTRA1 inh, TCR CD3 inh)
COc1ccc(C2C=C(C34CC5CC(CC(C5)C3)C4)NC(=S)N2)cc1 (stereo unspecified)	none
CC1CCN(c2ccc(C(=O)O)cc2NS(=O)(=O)c2ccccc2)CC1	ABHD4 inh 36.8 (no result: HTRA1 inh, TCR CD3 inh) | mABHD4 conf 38.6
Cc1ccccc1C(=O)NCC(=O)NNC(=O)c1cccc(Cl)c1	none
CC(=O)N1C[C@@H](CO)[C@@H]2C[C@H]1c1ccccc1N2C	none (no result: HTRA1 inh)
CCCCNc1c(-c2cccc(-c3ccc(OC)cc3)c2)nc2ccc(C)cn12	ABHD4 inh 30 | mABHD4 conf 35
CC(=O)N=c1sc2nc3ccccc3nc2n1N(C(C)=O)C(C)=O	ABHD4 inh 35 | mABHD4 conf inactive
S=c1[nH]nc(-c2ccc3ncccc3c2)n1-c1ccc2c(c1)OCCO2	none
NC(N)=N/N=C(\N=Nc1ccccc1)c1ccc(Cl)cc1	ABHD4 inh 43.7 | mABHD4 conf 55.0
Nc1c(O)ccc2c1C(=O)c1ccccc1C2=O	ABHD4 inh 44.8 (no result: HTRA1 inh) | mABHD4 conf 47.2
O=C(O)c1cccc(-c2ccc(/C=N/Nc3ccc([N+](=O)[O-])cc3)o2)c1	ABHD4 inh 39 | mABHD4 conf 53
COc1ccc(N(CC(=O)NCc2ccccc2)C(=O)Cn2nnc(-c3ccccc3F)n2)cc1OC	none
CCOC(=O)c1c(C)[nH]c(O)c1C=Nc1ccc(Cl)cc1	ABHD4 inh 59.1 | mABHD4 conf inactive
O=C(Cn1nnc2ccccc2c1=O)N[C@@H](Cc1ccccc1)C(=O)O	none
O=C(CN(c1ccc(F)cc1)S(=O)(=O)c1ccc2c(c1)OCCO2)NCc1ccccn1	none
CC(C)OC(=O)CSc1nnc(-c2cnccn2)n1C	ABHD4 inh 116.3 | mABHD4 conf inactive
Cc1cc(C(=O)O)ccc1-n1c(C)cc(/C=C(/C#N)C(=O)Nc2ccccc2)c1C	ABHD4 inh 45.8 (no result: HTRA1 inh) | mABHD4 conf inactive
